Calls of active or inactive are those of the source. The calls are words filed in the database; no cut-off is given here.

The subject of series [1] is Mus musculus. The experiment in a line: Reduction in PTEN mRNA expression in BALB/c mouse liver at 12 mg/kg, ip administered as single dose measured 72 hrs post dose. The series is classed as functional. To be noted: route intraperitoneal. A digest of the protocol:
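Single ip injection at 12 or 60 mg/kg of phosphorothioate gapmer (14-base deoxy gap, two modified nucleotides per wing) against PTEN in Balb-c mice, n = 4/group. After sacrifice, liver PTEN mRNA reported as % down-regulation versus saline controls, and plasma ALT (IU/L) measured as the liver toxicity read-out.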

Series [2] concerns Mus musculus. The series is described as follows: Hepatotoxicity in BALB/c mouse liver at 60 mg/kg, ip administered as single dose measured 72 hrs post dose.
For series [3], the system named is Mus musculus. The series is described as follows: Toxicity in BALB/c mouse assessed as increase in spleen weight at 1.5 mg/kg, ip administered twice weekly for 3 weeks measured after 72 hrs post last dose. To be noted: in vivo. The arrangement: dose 1.5 mg/kg, route intraperitoneal. It is filed as organism-based. In outline: (§1)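 Balb-c mice (n = 4/group) dosed ip twice a week for 3 weeks at 0.5, 1.5, 4.5 and 15 mg/kg of PTEN-targeting 14-mer phosphorothioate gapmer. Sacrifice 72 h after last dose. Liver PTEN mRNA by quantitative RT-PCR as % versus saline, with ED50 derived from dose-response. Plasma ALT (IU/L) recorded. Spleen weight given as fold increase over saline group.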

Series [4] concerns Mus musculus. The series is described as follows: Toxicity in BALB/c mouse assessed as increase in spleen weight at 4.5 mg/kg, ip administered twice weekly for 3 weeks measured after 72 hrs post last dose. The settings on record: in vivo. It is filed as organism-based. The arrangement: dose 4.5 mg/kg, route intraperitoneal. In outline: as §1
The test system of series [5] is Mus musculus. The series is described as follows: Toxicity in BALB/c mouse assessed as increase in spleen weight at 15 mg/kg, ip administered twice weekly for 3 weeks measured after 72 hrs post last dose. The series is classed as organism-based. The arrangement: dose 15 mg/kg, route intraperitoneal. To be noted: in vivo. A digest of the protocol: as §1
Series [6] has as its system Mus musculus. The experiment in a line: Hepatoprotective activity in BALB/c mouse assessed as at 46 mg/kg, ip assessed as reduction of plasma alanine amino transferase levels after 72 hrs post dose. It is filed as functional, organism-based. Also noted: dose 46 mg/kg. In outline: (§2)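 Balb-c mice, 4 per group, one ip dose at 23 or 46 mg/kg of 14-mer fully phosphorothioate gapmer ASO targeting PTEN. Sacrifice 72 h after dosing. Liver PTEN mRNA quantified by quantitative RT-PCR, expressed as % down-regulation versus saline-treated animals. Plasma ALT (IU/L) measured after sacrifice.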

The subject of series [7] is Mus musculus. The series is described as follows: Reduction in PTEN mRNA expression in ip dosed BALB/c mouse liver administered twice weekly for 3 weeks measured after 72 hrs post last dose. The series is classed as functional. A digest of the protocol: as §1
The test system of series [8] is Mus musculus. The experiment in a line: Hepatoprotective activity in BALB/c mouse assessed as at 23 mg/kg, ip assessed as reduction of plasma alanine amino transferase levels after 72 hrs post dose. The series is classed as functional, organism-based. Also noted: dose 23 mg/kg. A digest of the protocol:
as §2

Series [9] deals with Mus musculus. The series is described as follows: Reduction in PTEN mRNA expression in BALB/c mouse liver at 23 mg/kg, ip measured 72 hrs post dose by Rt-PCR. The series is classed as functional, organism-based. The arrangement: dose 23 mg/kg. In outline: as §2
The test system of series [10] is Mus musculus. The experiment in a line: Hepatoprotective activity in BALB/c mouse assessed as reduction of plasma alanine amino transferase levels at 15 mg/kg, ip administered twice weekly for 3 weeks measured after 72 hrs post last dose. It is filed as functional, organism-based. Also noted: dose 15 mg/kg. In outline: as §1
Series [11] deals with Mus musculus. The series is described as follows: Reduction in PTEN mRNA expression in BALB/c mouse liver at 46 mg/kg, ip measured 72 hrs post dose by Rt-PCR. It is filed as functional, organism-based. Also noted: dose 46 mg/kg. In outline:
as §2

The inhibition in vivo is how much of the control response was suppressed. A lower inhibition in vivo goes with a weak effect. In turn, `Cc1cn([C@@H]2O[C@@]3(CO)CO[C@@H]2[C@@H]3OP(O)(=S)OC[C@@]23CO[C@@H]([C@H](n4cc(C)c(=O)[nH]c4=O)O2)[C@@H]3OP(O)(=S)OC[C@@]23CO[C@@H]([C@H](n4cnc5c(=O)[nH]c(N)nc54)O2)[C@@H]3OP(O)(=S)OC[C@@]23CO[C@@H]([C@H](n4ccc(N)nc4=O)O2)[C@@H]3OP(O)(=S)OC[C@@]23CO[C@@H]([C@H](n4cc(C)c(=O)[nH]c4=O)O2)[C@@H]3OP(O)(=S)OC[C@@]23CO[C@@H]([C@H](n4cnc5ncnc(N)c54)O2)[C@@H]3OP(O)(=S)OC[C@@]23CO[C@@H]([C@H]([n+]4c[nH]c5nc(N)[nH]c(=O)c54)O2)[C@@H]3OP(O)(=S)OC[C@@]23CO[C@@H]([C@H](n4ccc(N)nc4=O)O2)[C@@H]3OP(O)(=S)OC[C@@]23CO[C@@H]([C@H](n4ccc(N)nc4=O)O2)[C@@H]3OP(O)(=S)OC[C@@]23CO[C@@H]([C@H](n4cc(C)c(=O)[nH]c4=O)O2)[C@@H]3OP(O)(=S)OC[C@@]23CO[C@@H]([C@H](n4ccc(N)nc4=O)O2)[C@@H]3OP(O)(=S)OC[C@@]23CO[C@@H]([C@H](n4cc(C)c(=O)[nH]c4=O)O2)[C@@H]3OP(O)(=S)OC[C@@]23CO[C@@H]([C@H]([n+]4c[nH]c5nc(N)[nH]c(=O)c54)O2)[C@@H]3OP(O)(=S)OC[C@@]23CO[C@@H]([C@H]([n+]4c[nH]c5nc(N)[nH]c(=O)c54)O2)[C@@H]3OP(O)(=S)OC[C@@]23CO[C@@H]([C@H](n4cnc5ncnc(N)c54)O2)[C@@H]3OP(O)(=S)OC[C@@]23CO[C@@H]([C@H](n4cc(C)c(=O)[nH]c4=O)O2)[C@@H]3OP(O)(=S)OC[C@@]23CO[C@@H]([C@H](n4cc(C)c(=O)[nH]c4=O)O2)[C@@H]3OP(O)(=S)OC[C@@]23CO[C@@H]([C@H](n4cc(C)c(=O)[nH]c4=O)O2)[C@@H]3O)c(=O)nc1N` (stereo partly drawn) yielded an inhibition in vivo at 12 mg/kg in the series with Mus musculus [1] of 90%. The Activity entry in the series on Mus musculus [2] is “Toxic”.

What is called ED50 is the dose at which the effect has come halfway, by size or by number of responders. Low values mean an effect at a small dose, high ones a need for a large dose. On to `Cc1cn([C@@H]2O[C@@]3(COP(O)(=S)O[C@@H]4[C@H]5OC[C@]4(CO)O[C@H]5n4cc(C)c(=O)[nH]c4=O)CO[C@@H]2[C@@H]3OP(O)(=S)OC[C@@]23CO[C@@H]([C@H](n4cnc5c(N)ncnc54)O2)[C@@H]3OP(O)(=S)OC[C@@]23CO[C@@H]([C@H](n4cc(C)c(=O)[nH]c4=O)O2)[C@@H]3OP(O)(=S)OC[C@@]23CO[C@@H]([C@H](n4cnc5nc(N)[nH]c(=O)c54)O2)[C@@H]3OP(O)(=S)OC[C@@]23CO[C@@H]([C@H](n4cnc5nc(N)[nH]c(=O)c54)O2)[C@@H]3OP(O)(=S)OC[C@@]23CO[C@@H]([C@H](N4CCC(N)=NC4=O)O2)[C@@H]3OP(O)(=S)OC[C@@]23CO[C@@H]([C@H](n4cc(C)c(=O)[nH]c4=O)O2)[C@@H]3OP(O)(=S)OC[C@@]23CO[C@@H]([C@H](n4cnc5nc(N)[nH]c(=O)c54)O2)[C@@H]3OP(O)(=S)OC[C@@]23CO[C@@H]([C@H](n4ccc(N)nc4=O)O2)[C@@H]3OP(O)(=S)OC[C@@]23CO[C@@H]([C@H](n4cnc5c(N)ncnc54)O2)[C@@H]3OP(O)(=S)OC[C@@]23CO[C@@H]([C@H](n4cnc5nc(N)[nH]c(=O)c54)O2)[C@@H]3OP(O)(=S)OC[C@@]23CO[C@@H]([C@H](n4cc(C)c(N)nc4=O)O2)[C@@H]3OP(O)(=S)OC[C@@]23CO[C@@H]([C@H](n4ccc(=O)[nH]c4=O)O2)[C@@H]3O)c(=O)nc1N` (stereo partly drawn), for which the Activity result with Mus musculus [3] is “Toxic”; in the series with Mus musculus [4], “Toxic”; in the series on Mus musculus [5], “Non-toxic”. The result in the series with Mus musculus [6] and in the series with Mus musculus [8] was inactive. In addition, the ED50 with Mus musculus [7] was determined as 3.1 mg/kg. The inhibition entry in the series with Mus musculus [7] is “Dose-dependent effect”.

Consider `Cc1cn([C@@H]2O[C@@]3(COP(O)(=S)O[C@H]4[C@H]5OC[C@]4(COP(O)(=S)O[C@H]4[C@H]6OC[C@]4(COP(O)(=S)O[C@H]4[C@H]7OC[C@]4(COP(O)(=S)O[C@H]4[C@H]8OC[C@]4(COP(O)(=S)O[C@H]4[C@H]9OC[C@]4(COP(O)(=S)O[C@H]4[C@H]%10OC[C@]4(COP(O)(=S)O[C@H]4[C@H]%11OC[C@]4([C@H](C)O)O[C@H]%11n4ccc(=O)[nH]c4=O)O[C@H]%10n4ccc(N)nc4=O)O[C@H]9n4cnc9c(N)ncnc94)O[C@H]8n4cc(C)c(=O)[nH]c4=O)O[C@H]7n4cnc7nc(N)[nH]c(=O)c74)O[C@H]6n4cnc6nc(N)[nH]c(=O)c64)O[C@H]5N4CCC(N)=NC4=O)CO[C@@H]2[C@@H]3OP(O)(=S)OC[C@@]23CO[C@@H]([C@H](n4cnc5nc(N)[nH]c(=O)c54)O2)[C@@H]3OP(O)(=S)OC[C@@]23CO[C@@H]([C@H](n4ccc(N)nc4=O)O2)[C@@H]3OP(O)(=S)OC[C@@]23CO[C@@H]([C@H](n4cnc5c(N)ncnc54)O2)[C@@H]3OP(O)(=S)OC[C@@]23CO[C@@H]([C@H](n4cnc5nc(N)[nH]c(=O)c54)O2)[C@@H]3OP(O)(=S)OC[C@@]23CO[C@@H]([C@H](n4ccc(N)nc4=O)O2)[C@@H]3OP(O)(=S)OC[C@@]23CO[C@@H]([C@H](n4ccc(=O)[nH]c4=O)O2)[C@@H]3O)c(=O)[nH]c1=O` (stereo partly drawn), for which the Activity result in the series with Mus musculus [3] and in the series on Mus musculus [4] was “Non-toxic” each time. In the series with Mus musculus [9], the inhibition result was “inactive”. Moreover, the result in the series with Mus musculus [6], in the series with Mus musculus [10] and in the series on Mus musculus [8] was Active. This compound came in with an ED50 in the series on Mus musculus [7] of 6 mg/kg. Further, the inhibition entry in the series with Mus musculus [7] was “Dose-dependent effect”. The inhibition entry in the series on Mus musculus [11] is “Active”.

The values are drawn from ChEMBL document CHEMBL1629539, “Configuration of the 5'-methyl group modulates the biophysical and biological properties of locked nucleic acid (LNA) oligonucleotides” (J Med Chem, 2010).
